As usually defined, the EC50 is the concentration that produces a half-maximal response. A high value points to weaker potency. As usually defined, the CC50 is the concentration at which the toxic effect on the cells reaches its halfway point. Read a low CC50 as harm at low concentration. As a reminder, the logP is a log measure of how a compound divides between an organic and an aqueous phase. Low readings indicate lower lipophilicity, high ones higher lipophilicity. In general, half-life refers to the time in which the quantity being followed falls by half.

The text below walks through data of ChEMBL document CHEMBL1132719, “cycloSal-Pronucleotides of 2'-fluoro-ara- and 2'-fluoro-ribo-2',3'- dideoxyadenosine as a strategy to bypass a metabolic blockade” (J Med Chem, 1999).

Some results are limits rather than exact numbers.

In series [1] the test system is C3H/3T3. Briefly: (§1) Minimal cytotoxic concentration required to cause morphological alteration of C3H/3T3 fibroblast culture cells. Conditions: Mus musculus. The format is functional.
The subject of series [2] is C3H/3T3. Briefly: (§2) Effect of compound against Moloney murine sarcoma virus (MSV)-induced transformation of C3H/3T3 embryo murine fibroblasts. The series is classed as functional, cell-based. Conditions: Mus musculus. The essentials: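 C3H/3T3 murine embryo fibroblasts seeded at 20 000 cells/mL, incubated 24 h, then infected for 120 min with 80 focus-forming units of Moloney murine sarcoma virus. Medium then replaced with fresh medium containing serial compound concentrations. Cell transformation scored microscopically after 6 days; EC50 taken as the concentration giving 50% inhibition of virus-induced transformation.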

Series [3] concerns CCRF-CEM. Description: Antiviral activity evaluated as the ability to inhibit the replication of HIV-1 in human T-lymphocytic cells (CEM). The format is functional, cell-based. The essentials:
(§3)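 CEM cells at 4 × 10^5 cells/mL infected with HIV-1 (HTLV-IIIB) or HIV-2 (ROD) at ~100 CCID50 per mL. Virus stocks came from infected MT-4 supernatants. Infected cells were mixed with serial compound dilutions. Giant cell formation was scored microscopically after 4–5 days. EC50 is the 50% effective concentration.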

The test system of series [4] is CCRF-CEM. Description: Antiviral activity evaluated as the ability to inhibit the replication of HIV-2 in human T-lymphocytic cells (CEM). The series is classed as functional, cell-based. The method in brief: as §3
Series [5] in a line: Selectivity index by CC50 of CEM cells/EC50 of CEM cells against HIV-1. The format is functional, CCRF-CEM.
In series [6] the test system is CCRF-CEM. Briefly: Cytotoxic concentration in Wild Type CEM cells. Conditions: Homo sapiens. The format is functional.
Series [7] in a line: Partition coefficient (logP). The series is classed as physicochemical. Conditions: octanol/water. The method in brief: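 Compound dissolved in 1-octanol, then an equal volume of water added. Phases were vortexed 10 min and separated by centrifugation. Each phase was analysed by RP-HPLC (UV 260 nm). P was calculated from the peak areas of the aqueous and organic phases.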

Series [8] can be described thus: Hydrolysis half life in phosphate buffer. The series is classed as ADME. The essentials: (§4)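 Triester at 0.71 mM final in 25 mM Sørensen phosphate buffer, pH 7.3, 37 °C, with AZT as internal standard. Aliquots were frozen in liquid air, then analysed by RP-HPLC (UV 260 nm). k was taken from the slope of the log degradation curve of the starting triester and t1/2 derived from k. Values are the mean of duplicates, in hours.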

The test system of series [9] is C3H/3T3. The series is described as §1. The format is functional. Conditions: Mus musculus. The essentials:
(§5)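 C3H/3T3 cells seeded at 20 000 cells/mL and grown 24 h, then infected with 80 focus-forming units of MSV for 120 min. Medium was replaced with fresh medium containing the test compound. Transformation was examined microscopically after 6 days. EC50 is the concentration giving 50% inhibition of transformation. MCC is the minimum concentration causing microscopically visible morphological alteration of the cultures.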
The source holds these as a separate data set.

Series [10] relates to C3H/3T3. The description is as §2. The format is functional, cell-based. Conditions: Mus musculus. The essentials:
as §5
The source holds these as a separate data set.

A short description of series [11]: Hydrolysis half life in phosphate buffer. The series is classed as ADME. The method in brief:
as §4

In series [1], `Nc1ncnc2c1ncn2[C@H]1CC[C@@H](CO)O1` showed an MCC above 50 µM. For the same molecule, the EC50 in series [2] is 39.1 µM; in series [3], 4.33 µM; in series [4], 4.55 µM. In addition, the SI in series [5] is above 57. In addition, in series [6], the CC50 was above 250 µM.
With `Nc1ncnc2c1ncn2C1OC(COP2(=O)OCc3ccccc3O2)C[C@H]1F` (stereo not given in full), the log partition coefficient (logP) in series [7] turned out to be 0.72. In addition, the half-life in series [8] is 8.4 h. In addition, in [9], the MCC is above 50 µM. Moreover, the EC50 is 4.7 µM in series [10], 19 µM in series [3] and 13 µM in series [4]. The SI in [5] was above 19. In series [6], this molecule returned a CC50 above 250 µM.
In series [7], `Cc1cccc2c1OP(=O)(OCC1C[C@@H](F)C(n3cnc4c(O)ncnc43)O1)OC2` (stereo not given in full) displayed a logP of 0.24. Moreover, in series [8], the half-life is 22.7 h. This molecule also gave an MCC in [9] above 50 µM. For the same molecule, the values for the EC50 in series [10], in series [3] and in series [4] were above 50 µM, 75 µM and 31.7 µM, respectively. In addition, in [5], the SI is reported as above 8. In addition, in series [6], the CC50 was above 250 µM.
Regarding `OCC1C[C@@H](F)C(n2cnc3c(O)ncnc32)O1` (stereo not given in full), the logP in series [7] is -0.96. In addition, in [9], the MCC is above 50 µM. For the same molecule, the EC50 in series [10] was above 50 µM; in series [3], above 250 µM; in series [4] it was above 250 µM. In series [6], this molecule registered a CC50 above 250 µM.
`Nc1ncnc2c1ncn2[C@@H]1OC(CO)C[C@H]1F` (single isomer, unassigned): the logP in series [7] is -0.2. The MCC in [1] is above 50 µM. For the same molecule, the figures for the EC50 in series [2], in series [3] and in series [4] were above 50 µM, above 250 µM and above 250 µM, respectively. The molecule also returned a CC50 in series [6] above 250 µM.
In series [7], `COc1ccc2c(c1)COP(=O)(OCC1C[C@H](F)C(n3cnc4c(N)ncnc43)O1)O2` (stereo not given in full) showed a logP of 1.04. The molecule further showed a half-life in [8] of 13 h. The values for the EC50 in series [3] and in series [4] were 1.5 µM and 5.67 µM, respectively. In series [6], this molecule returned a CC50 of 121 µM.
As for `Cc1cccc2c1OP(=O)(OC[C@@H]1C[C@@H](F)[C@H](n3cnc4c(N)ncnc43)O1)OC2` (stereo not given in full), in [7], the logP amounted to 0.93. Further, in series [8], the half-life is 23.4 h. The MCC in series [9] was above 50 µM. Also, the EC50 worked out at 2.83 µM in series [10], 11.7 µM in series [3] and 12.5 µM in [4]. For the same molecule, the SI in series [5] came out at 10. Further, the CC50 in [6] was found to be 118 µM.
In turn, `Nc1ncnc2c1ncn2[C@@H]1O[C@H](CO)C[C@@H]1F` [LODENOSINE] came in with a logP in [7] of -0.16. In series [1], this molecule registered an MCC above 50 µM. The EC50 was above 50 µM in series [2], 36.7 µM in series [3] and 40 µM in [4]. The molecule also yielded an SI in series [5] above 6.8. In series [6], this molecule showed a CC50 above 250 µM.
For `Nc1ncnc2c1ncn2C1OC(COP2(=O)OCc3ccccc3O2)C[C@@H]1F` (stereo not given in full), the logP in series [7] stood at 0.95. The half-life in [11] is 8.9 h. In [9], this molecule came in with an MCC above 50 µM. For the same molecule, the EC50 was 1.7 µM in [10], 4.53 µM in [3] and 1.85 µM in series [4]. This molecule had an SI in series [5] of 74. The molecule further showed a 50% cytotoxic concentration (CC50) in series [6] of 137 µM.
Consider `Cc1cn([C@H]2C=C[C@@H](CO)O2)c(=O)[nH]c1=O` [STAVUDINE], for which the midpoint of cytotoxicity in [6], the CC50, lay at 56 µM.
In the case of `OCC1C[C@H](F)C(n2cnc3c(O)ncnc32)O1` (stereo not given in full), the logP in [7] was -1.19. For the same molecule, in series [9], the MCC is above 50 µM. For the same molecule, the results for the EC50 in series [10], in series [3] and in series [4] were above 50 µM, 41.7 µM and 30 µM, respectively. The molecule also registered an SI in series [5] above 8. Also, the CC50 in [6] was above 250 µM.
`COc1ccc2c(c1)COP(=O)(OCC1C[C@@H](F)C(n3cnc4c(N)ncnc43)O1)O2` (stereo not given in full) had a logP in series [7] of 0.71. The molecule further showed a half-life in series [8] of 12.3 h. Further, the EC50 in series [3] was determined as 20 µM; in [4], 25 µM. The molecule also came in with an SI in series [5] above 12. This molecule returned a CC50 in series [6] above 250 µM.
On to `Cc1cccc2c1OP(=O)(OC[C@@H]1C[C@H](F)C(n3cnc4c(N)ncnc43)O1)OC2` (single isomer, unassigned), for which, in [7], the logP was determined as 1.29. Moreover, the half-life in series [8] is 21.6 h. The EC50 in series [3] was determined as 3.67 µM; in [4], 3.3 µM. For the same molecule, the SI in [5] came to 44. Half-maximal cytotoxicity in series [6] (CC50) was put at 146 µM.
`Cc1cccc2c1OP(=O)(OCC1C[C@H](F)C(n3cnc4c(O)ncnc43)O1)OC2` (stereo not given in full): in series [7], the logP amounted to 0.51. In series [8], the half-life was 22.2 h. For the same molecule, the MCC in series [9] is above 50 µM. Besides, the figures for the EC50 in series [10], in series [3] and in [4] were above 50 µM, 3.57 µM and 3.57 µM, respectively. In series [5], this molecule showed an SI of 26. Further, the CC50 in series [6] was above 250 µM.
